Screens: PubChem, Sanford-Burnham Center for Chemical Genomics
APJ agonist – activates the human apelin receptor APJ; CHO-K1 APJ PathHunter beta-arrestin, luminescence; 0% DMSO wells, 100% apelin; P35414; activation, % at 20 µM; hit rate 0.11% among 330,000;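 active means activation more than six SD over the plate average, tested at 20 µM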
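system = engineered CHO-K1 APJ arrestin reporter cells | input = 1000 cells per well | timing = overnight seeding, 90 min compound at 25 °C, 1 h detection | measured by = enzyme-fragment complementation luminescence | read-out = beta-arrestin recruitment to APJ as agonist activity, luminescent signal | control set = negative DMSO alone, positive Apelin-13 at 10 nM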
EBI2 block – EBI2 (human) antagonism. P32249. inhibition, % at 5 µM. EBI2 beta-arrestin recruitment, luminescence, 7a,25-OHC stimulated. hit rate 0.81% among 360,000. AID 651636; in the data active means inhibition above about 38%;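 further: enzyme fragment complementation signal reports receptor beta-arrestin coupling in cells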
CCR6 antagonist – antagonists of human CCR6 receptor; inhibition, % at 20 µM; hit rate 0.49% among 340,000; CHO-K1 CCR6 PathHunter beta-arrestin, luminescence, CCL20-stimulated; P51684;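 active means compounds whose inhibition of the agonist-driven luminescence signal at 20 µM reaches about 50%, limit read from the data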;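 further: cells stimulated with CCL20 at 14 nM final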
Target sequence (P51684 whole entry, looked up): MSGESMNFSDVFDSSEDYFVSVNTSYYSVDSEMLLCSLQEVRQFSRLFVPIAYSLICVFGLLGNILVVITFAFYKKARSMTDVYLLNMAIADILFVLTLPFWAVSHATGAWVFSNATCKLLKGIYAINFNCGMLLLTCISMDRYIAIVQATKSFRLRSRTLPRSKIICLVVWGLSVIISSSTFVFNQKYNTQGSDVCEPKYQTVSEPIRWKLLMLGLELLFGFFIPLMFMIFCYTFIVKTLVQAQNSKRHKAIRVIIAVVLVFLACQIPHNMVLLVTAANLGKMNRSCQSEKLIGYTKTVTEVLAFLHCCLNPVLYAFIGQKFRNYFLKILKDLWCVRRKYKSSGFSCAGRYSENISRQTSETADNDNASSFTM
CXCR6 inh – blocks human CXCR6 beta-arrestin recruitment | CHO-K1 PathHunter CXCR6 beta-arrestin, luminescence | inhibition, % at 20 µM | hit rate 0.36% among 360,000 | O00574; in the data active means inhibition above about 34%, passing the limit was not always enough;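 further: antagonist mode with CXCL16 agonist at 10 nM final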
APJ antagonist – APJ receptor antagonism. inhibition, % at 20 µM. CHO-K1 APJ beta-arrestin complementation, luminescence. hit rate 0.32% among 330,000;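 active means inhibition above about 40% at 20 µM, limit read from the data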;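 further: cells challenged with 10 nM apelin-13 agonist together with compound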
EBI2 antag conf – EBI2 (human) antagonism, single concentration confirmation | inhibition, % at 5 µM | shares compounds with EBI2 block | EBI2 beta-arrestin luminescence, 7a,25-OHC antagonism | hit rate 29% among 2,400;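 active means inhibition of at least 50%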
EBI2 ag – activates EBI2, counter-screen for EBI2 antagonists | shares compounds with EBI2 block | EBI2-expressing cells, agonist mode, luminescence, 60 min; 0% vehicle, 100% 7α,25-dihydroxycholesterol control | activation, % at 5 µM | 2,400 tested, under 10 active | AID 652000;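 active means activation of at least 50%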
bGal counter – beta-galactosidase inhibition counter-screen; purified beta-galactosidase, luminescent Galacton Star, 15 min; shares compounds with EBI2 block; hit rate 1% among 2,400; inhibition, % at 5 µM;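 active means replicate-average signal at least 3 plate SD below neutral wells, shown as high inhibition, flagging enzyme-inhibiting false positives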;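 further: higher means stronger loss of beta-gal luminescence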
Numbers stand for hits; - = inactive; . = no result given. Shown are actives, neighbours in structure and some others; about 1.5% of the full set was active somewhere.

SMILES	APJ agonist	EBI2 block	CCR6 antagonist	CXCR6 inh	APJ antagonist	EBI2 antag conf	EBI2 ag	bGal counter
CCCn1c(N)c(C(=O)CSc2ncn[nH]2)c(=O)n(C)c1=O	-	-	-	-	-	.	.	.
O=C(COc1ccc2ccccc2c1)N1CCN(c2ccccc2)CC1	-	50	-	-	-	-	-	-
COc1ccc(CN(Cc2ccc(OC)cc2)S(=O)(=O)c2ccc(-n3cnnn3)c(C)c2)cc1	-	45	-	-	-	-	-	-
Cc1ccc(S(=O)(=O)N(C)c2ccc(OCC(=O)Nc3cccc(-n4cnnn4)c3C)cc2)cc1	-	-	-	-	-	.	.	.
Cc1ccc(C)c(S(=O)(=O)N2CCN(C(=O)c3ccc4ccccc4n3)CC2)c1	-	49.8	-	-	-	-	-	-
CCS(=O)(=O)N1Cc2ccccc2CC1C(=O)Nc1nc2ccccc2[nH]1 (configuration not stated)	-	-	-	-	-	.	.	.
COc1ccc(C(=O)NC23CC4CC(CC(C4)C2)C3)cc1	-	-	-	-	-	.	.	.
O=C(CN1CCN(S(=O)(=O)c2cccc(Br)c2)CC1)NCCc1cccs1	-	39	-	-	-	-	-	-
CC1(C(=O)NCc2ccccc2Br)CCN1Cc1csc2ccccc12 (configuration not stated)	.	61	.	-	.	51	-	-
Cc1ccccc1OCCC(=O)N1CCN(S(=O)(=O)c2ccccc2F)CC1	-	-	-	-	-	.	.	.
Cc1cc(=O)n2[nH]c(=O)c(N=Nc3ccccc3)c2[nH]1	-	-	-	-	-	.	.	.
CCCCCCSc1ccc(-c2nc3ccc(C)cn3c2NC2CCCCC2)cc1	-	44.8	-	-	-	-	-	-
O=C(/C=C/c1ccc(Cl)cc1)NCCc1ccccc1	-	54	-	-	-	-	-	-
C=C1C(=O)CC2=C1[C@](Cc1ccc(F)cc1)(C(=O)OC)N(C(=O)c1ccccc1)C2	.	-	.	-	.	.	.	.
Cc1ccc(CNC(=O)C2CCN(S(=O)(=O)c3c(C)noc3C)CC2)cc1	-	47.2	-	-	-	-	-	-
CCOC(=O)C1CCN(C(=O)c2cc3ccc(OC)cc3[nH]2)CC1	-	38	-	-	-	-	-	-
COc1cc2nc(CN3CCN(S(=O)(=O)c4cc(C)ccc4C)CC3)[nH]c(=O)c2cc1OC	-	60	-	-	-	-	-	-
CCOC(=O)C1CCN(C(=O)c2cc3cc(Cl)ccc3[nH]2)CC1	-	89	-	-	-	67	-	-
c1ccc(-c2csc(Nc3nc(N4CCOCC4)nc(N4CCOCC4)n3)n2)cc1	-	50.4	-	-	-	-	-	-
CCOC(CNC(=O)Cc1c(C)nc2c(-c3ccccc3)c(C)nn2c1C)OCC	-	-	-	-	-	.	.	.
COc1ccc(N2C(=O)CSC2c2ccccc2)cc1 (configuration not stated)	-	-	-	-	-	.	.	.
Cc1ccc(CNC(=O)C2CCC(CNc3c(N4CCC(C)CC4)c(=O)c3=O)CC2)cc1 (configuration not stated)	-	84	-	-	-	57	-	-
CC(=O)c1ccc(OCCCC(=O)N2CCN(S(=O)(=O)c3cccs3)CC2)cc1	-	48.7	-	-	-	-	-	-
O=C(c1cc2ccccc2o1)N1CCN(c2ccccc2Cl)CC1	-	86.1	-	-	-	67.3	-	-
O=C(C1CCN(S(=O)(=O)c2cc(Cl)ccc2Cl)CC1)N1CCCC1	-	-	-	-	-	.	.	.
SMILES	APJ agonist	EBI2 block	CCR6 antagonist	CXCR6 inh	APJ antagonist	EBI2 antag conf	EBI2 ag	bGal counter
CCOC(=O)C1C(=O)OC(C)(C)C1C(CC)C(=O)c1c(C)cc(C)cc1C (configuration not stated)	-	-	-	-	-	.	.	.
CC(=O)N(C)c1ccc(NC(=S)Nc2ccc(C(C)C)cc2)cc1	-	52	-	-	-	-	-	-
Cc1cc2c(cc1C)NC(=O)C(C)CN2 (configuration not stated)	.	-	.	-	.	.	.	.
Cc1nn(C2CCS(=O)(=O)C2)c2nc(C3CC3)cc(C(=O)Nc3cccc(C#N)c3)c12 (configuration not stated)	-	-	-	-	-	.	.	.
Cc1ccc(Nc2nnc(SC(C)C(=O)NCC3CCCO3)s2)cc1C (configuration not stated)	-	46	-	-	-	-	-	-
CC1(C)Cc2c(C#N)c(SCCC#N)nc(N3CCOCC3)c2CS1	-	69.5	-	-	-	-	-	-
Cc1cc(C)c(S(=O)(=O)N2CCN(C(=O)CCOc3ccccc3C)CC2)c(C)c1	-	81.3	-	-	-	-	-	-
COCCN1C[C@@H](CO)O[C@@H](n2cnc3c(N(C)C)ncnc32)C1	.	-	.	-	.	.	.	.
Nc1c(C(=O)Nc2ccccc2)sc2nc3c(c(-c4ccco4)c12)CCC3	-	-	-	-	-	.	.	.
COc1ccc(N2C(=O)CC(Sc3nnc(-c4ccccc4)o3)C2=O)cc1 (configuration not stated)	-	-	.	-	-	.	.	.
N#C/C(=C(\O)Cc1ccccc1)c1nc2ccccc2[nH]1	-	-	-	-	-	.	.	.
CCc1ccc(OCCCCCn2ccnc2)cc1	-	-	-	-	-	.	.	.
COc1ccc(Br)cc1S(=O)(=O)N(CC(=O)N1CCOCC1)c1ccccc1	-	-	-	-	-	.	.	.
O=C1NN=C(c2ccc(Br)cc2)CC1c1ccc(Cl)cc1 (configuration not stated)	-	74.0	-	-	-	51.9	-	-
O=C(Nc1cccc(F)c1)N1CCC(c2ccccc2)CC1	-	67	-	-	-	-	-	-
Cc1ccc(OCC(=O)N2CCN(c3nnc(-c4ccc(C)cc4)c4ccccc34)CC2)cc1	-	87.1	-	-	-	83.7	-	-
Cc1cccc(NC(=S)NNC(=O)c2cccc([N+](=O)[O-])c2)c1	-	-	-	-	-	.	.	.
